Screening results from PubChem.
MrgX1 ag – agonists of human MrgX1 receptor, primary screen, HEK293 cells, Fluo-4 calcium flux. B-score at 10 µM. Fluo-4 calcium fluorescence, agonist mode; hits give high values. Mas-related G-protein coupled receptor member X1 (Homo sapiens), Q96LB2. 0.44% of 310,000 active;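 active = calcium response B-score plate-corrected fluorescence ratio at least 3 library SD, with starting fluorescence B-score inside 5 SD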
Target sequence (Q96LB2 whole entry, looked up): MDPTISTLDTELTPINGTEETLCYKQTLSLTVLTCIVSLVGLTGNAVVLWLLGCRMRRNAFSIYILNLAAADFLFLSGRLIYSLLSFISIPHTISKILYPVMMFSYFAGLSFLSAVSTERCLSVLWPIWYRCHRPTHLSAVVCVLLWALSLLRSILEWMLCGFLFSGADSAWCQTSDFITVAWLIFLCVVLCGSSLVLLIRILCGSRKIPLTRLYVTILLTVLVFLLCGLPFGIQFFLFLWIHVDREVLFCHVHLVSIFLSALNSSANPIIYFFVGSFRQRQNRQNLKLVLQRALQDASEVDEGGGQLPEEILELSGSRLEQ
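System: HEK293 cells stably expressing human MrgX1 receptor; Dosing: test compound in the initial addition of three; Schedule: overnight plating, then 30 min 37 °C plus 30 min room-temperature dye loading; Detection: kinetic calcium dye fluorescence, Fluo-4 NW; Controls: per-plate positive and negative controls for Z′ factor.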
MrgX1 PAM – positive allosteric modulators of MrgX1, primary screen, HEK293 cells, Fluo-4 calcium flux | Mas-related G-protein coupled receptor member X1 (Homo sapiens), Q96LB2 | FDSS; hits give high values | B-score at 10 µM | 0.63% of 310,000 active;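 active = plate-corrected calcium response at least 3 library SD above typical, normal starting fluorescence, not activating the receptor alone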;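 also: compound read alongside a low EC10 to EC30 dose of BAM8-22 agonist; peak minus trough fluorescence over baseline measured at the second addition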
MrgX1 antagonist – antagonists of human MrgX1 receptor, primary screen, HEK293 cells, Fluo-4 calcium flux; Mas-related G-protein coupled receptor member X1 (Homo sapiens), Q96LB2; BAM8-22 antagonism; hits give low values; 1.3% of 310,000 active; B-score at 10 µM;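 active = calcium-response B-score plate-corrected more than 3 library SD below zero, starting fluorescence within 5 deviations, no agonist response on first addition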;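 also: peak minus trough fluorescence over baseline after final BAM8-22 challenge near maximal dose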
RGS4 pot – RGS4 potentiators or activators, primary screen, cell-based, HEK293 M3R inducible RGS4, calcium flux. AID 463111, 2010. 0.92% of 310,000 active. carbachol calcium flux Fluo4; hits give low values. B-score at 10 µM;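 active = B-score of the integrated calcium signal more than 4 SD below the library mean, with starting fluorescence not abnormally high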;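 also: negative B-score means reduced calcium response which marks RGS4 activation or potentiation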
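Detection: kinetic calcium fluorescence imaging with Fluo4-AM dye, 2 µM / Material: HEK293 cells with stable M3R and inducible RGS4 / Schedule: recording 10 s baseline at 1 Hz, 100 s post-agonist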
RGS4 block – RGS4 inhibitors, primary screen, cell-based, HEK293 M3R inducible RGS4, calcium flux; 0.45% of 310,000 active; Regulator of G-protein signaling 4 (Homo sapiens), P49798; Fluo-4 calcium flux; hits give high values; triggered by carbachol at its EC20; B-score at 10 µM; AID 463165, 2010;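 active = B-score, a plate-corrected calcium signal, over three deviations above library mean, with baseline fluorescence within five deviations of library mean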;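 also: RGS4 expression induced by doxycycline in cells with stable M3 receptor; B-score is computed from the integrated fluorescence ratio over baseline after carbachol; higher B-score means a larger calcium signal and so more RGS4 inhibition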
Numbers without * were called inactive; i = inactive; nt = no result given. Most compounds without a hit are left out; they make up all but 3.5% or so of the library.

SMILES | MrgX1 ag | MrgX1 PAM | MrgX1 antagonist | RGS4 pot | RGS4 block
COc1ccc(-c2nc(N)ncc2-c2ccccc2OC)c(O)c1 | i | i | i | i | i
Cc1ccc(/C=C/C(=O)NCCc2c[nH]c3ccccc23)o1 | i | i | i | i | i
O=C(O)c1cccc(Nc2nc(-c3cccnc3)nc3ccccc23)c1 | i | i | i | i | i
O=C(CCl)N(c1ccccc1)C1CCCCC1 | i | i | i | -7.04* | i
CC(C)(C)C(=O)NC(=S)NNC(=O)c1ccc(-c2ccccc2)cc1 | 179* | i | i | -7.48* | i
COc1ccc(NC2=C(NCCO)C(=O)c3ccccc3C2=O)cc1 | i | i | i | i | i
Cc1cc(C=C2C(=O)c3ccccc3C2=O)c(C)n1-c1cccc(C(=O)O)c1 | i | 10.1* | i | i | i
CCCNC(=O)c1ccc(CN2CCc3ccccc3C2)cc1 | i | i | i | -7.09* | i
NC(=NCc1ccco1)NC(=O)c1ccc(Cl)cc1 | i | i | i | i | i
Cc1cccc(SCC(=O)Nc2ccc3c(c2)OCCO3)c1 | i | i | i | i | i
CC1(OC(=O)c2ccco2)C(=O)C=C2C=C(C3CC3)OC=C2C1=O (centres undefined) | i | i | -4.99* | i | i
CC(Oc1cccc2cccnc12)C(=O)N/N=C/c1ccccc1 (centres undefined) | i | i | i | i | i
Cc1ccc(OCCCCN2CCC(C)CC2)cc1 | i | i | i | -7.21* | i
C#CCOCCOCCOCCNc1nc(N2CCN(C(=O)CCCCCCCCCCNC(=O)[C@H]([C@@H](C)CC)n3cc(CCCCN=C(N)N)nn3)CC2)nc(N2CCN(C(=O)CCCCCCCCCCNC(=O)[C@H](CCCCN)n3cc(C[C@@H](C)CC)nn3)CC2)n1 | 61.1* | i | i | nt | nt
Cc1ccc(-c2nnc(N3CCCCC3)c3ccccc23)cc1 | i | i | i | i | i
COc1ccc2[nH]c(=O)c(CN(Cc3cccs3)C(=S)Nc3cccc(C)c3)cc2c1 | i | i | i | i | i
Cc1ccn2c(=O)nc(SCC(=O)Nc3cc(C)on3)nc2c1 | i | i | i | i | i
CC(C)c1ccc(S(=O)(=O)/N=C2/C=C(Sc3ncn[nH]3)C(=O)c3ccccc32)cc1 | i | 8.63* | i | nt | nt
COC(=O)CN(C)C(=O)c1ccc2nc(Cc3cccc(Cl)c3)oc2c1 | i | i | i | i | i
CCOc1ccccc1NC1=C(Cl)C(=O)N(c2ccc(OC)cc2)C1=O | i | 7.86* | i | i | i
CN(C)CCCNC(=O)C1(O)c2cc(Br)ccc2NC(=O)N1c1ccc(Cl)cc1 (centres undefined) | i | i | i | i | i
COc1ccc(S(=O)(=O)CC(=O)c2cc3cccc(C)c3oc2=O)cc1 | 41.6* | i | i | i | i
CCc1ccc(-c2cc(C(=O)N3N=C(C(F)F)CC3(O)C(F)F)c3ccccc3n2)cc1 (centres undefined) | i | i | i | -7.18* | i
O=C(NCCN1C(=O)S/C(=C\c2cccs2)C1=O)[C@H](Cc1ccccc1)N1C(=O)c2ccccc2C1=O | i | i | -8.4* | i | i
O=c1cc(-c2ccccc2)c2cc(Cl)c(O)c(CN3CCOCC3)c2o1 | i | 9.79* | i | i | i
Cc1nn(-c2ccccc2)c(C)c1/C=N/NC(=O)c1ccccc1O | i | i | i | i | i
CC(=O)NC1C(=O)N(CCN2CCOCC2)c2ccc(C)cc21 (centres undefined) | i | i | -6.1* | i | i
CC1CCc2sc(C(=O)NNS(=O)(=O)c3ccc(F)c(F)c3F)cc2C1 (centres undefined) | i | i | i | i | i
CN(C)CCCN(C(=O)CCS(=O)(=O)c1ccccc1)c1nc2cc3c(cc2s1)OCO3 | i | i | i | -8.25* | i
Cc1cccc(-c2nnc(-c3cccc(NC(=O)Cc4cccs4)c3)o2)c1 | i | i | i | -7.41* | i
